Measured values taken from ChEMBL document CHEMBL1155296, “Design, synthesis and biological evaluation of novel pyridine derivatives as anticancer agents and phosphodiesterase 3 inhibitors” (Bioorg Med Chem, 2009).

Legend:
[1] = molecular target: T1, cGMP-inhibited 3',5'-cyclic phosphodiesterase 3A (Homo sapiens, UniProt Q14432); experiment: Inhibition of human recombinant PDE3A assessed as cGMP hydrolysis at 50 uM after 60 mins by fluorescence polarization assay using tetramethylrhodamine-tagged cGMP as substrate
Summary of the method: (§1)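 Single-point screen at 50 μM in triplicate. Recombinant PDE3A in 10 mM Tris-HCl pH 7.2, 10 mM MgCl2, 0.05% NaN3, 0.1% phosphate-free BSA. Substrate 50 nM FI-cAMP and/or TAMRA-cGMP, hydrolysis read simultaneously by IMAP fluorescence polarization after 60 min at room temperature and termination with binding solution.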

HT-29 [2] = experiment: Growth inhibition of human HT-29 cells at 50 uM after 72 hrs by luminescent assay; assay type: functional; settings: HT-29, 72 h, read-out: GI
Summary of the method: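 HT-29 cells in RPMI 1640 with 5% FBS at 37 °C, 5% CO2, >95% viability required. Plated at 5000 cells/well and left 18–24 h, then given 50 μM compound in triplicate. Viability measured 72 h later by CellTiter-Glo luminescence.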

[3] = molecular target: T1, cGMP-inhibited 3',5'-cyclic phosphodiesterase 3A; experiment: Inhibition of human recombinant PDE3A assessed as cAMP hydrolysis at 50 uM after 60 mins by fluorescence polarization assay using fluorescein-tagged cAMP as substrate; summary of the method: as §1
HT-29 [4] = experiment: Growth inhibition of human HT-29 cells after 72 hrs by luminescent assay; assay type: functional, cell-based; settings: HT-29, 72 h
Summary of the method: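 HT-29 cells (ATCC) in RPMI 1640 + 5% FBS, 37 °C, 5% CO2; only cultures >95% viable (Trypan blue) used. Seeded 5000 cells/well, 18–24 h before treatment. Live cells read by CellTiter-Glo luminescence (ATP content) 72 h post-treatment.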

[5] = molecular target: T1, cGMP-inhibited 3',5'-cyclic phosphodiesterase 3A; experiment: Inhibition of human recombinant PDE3A assessed as cGMP hydrolysis after 60 mins by fluorescence polarization assay using tetramethylrhodamine-tagged cGMP as substrate

T1 sequence (Q14432 whole entry): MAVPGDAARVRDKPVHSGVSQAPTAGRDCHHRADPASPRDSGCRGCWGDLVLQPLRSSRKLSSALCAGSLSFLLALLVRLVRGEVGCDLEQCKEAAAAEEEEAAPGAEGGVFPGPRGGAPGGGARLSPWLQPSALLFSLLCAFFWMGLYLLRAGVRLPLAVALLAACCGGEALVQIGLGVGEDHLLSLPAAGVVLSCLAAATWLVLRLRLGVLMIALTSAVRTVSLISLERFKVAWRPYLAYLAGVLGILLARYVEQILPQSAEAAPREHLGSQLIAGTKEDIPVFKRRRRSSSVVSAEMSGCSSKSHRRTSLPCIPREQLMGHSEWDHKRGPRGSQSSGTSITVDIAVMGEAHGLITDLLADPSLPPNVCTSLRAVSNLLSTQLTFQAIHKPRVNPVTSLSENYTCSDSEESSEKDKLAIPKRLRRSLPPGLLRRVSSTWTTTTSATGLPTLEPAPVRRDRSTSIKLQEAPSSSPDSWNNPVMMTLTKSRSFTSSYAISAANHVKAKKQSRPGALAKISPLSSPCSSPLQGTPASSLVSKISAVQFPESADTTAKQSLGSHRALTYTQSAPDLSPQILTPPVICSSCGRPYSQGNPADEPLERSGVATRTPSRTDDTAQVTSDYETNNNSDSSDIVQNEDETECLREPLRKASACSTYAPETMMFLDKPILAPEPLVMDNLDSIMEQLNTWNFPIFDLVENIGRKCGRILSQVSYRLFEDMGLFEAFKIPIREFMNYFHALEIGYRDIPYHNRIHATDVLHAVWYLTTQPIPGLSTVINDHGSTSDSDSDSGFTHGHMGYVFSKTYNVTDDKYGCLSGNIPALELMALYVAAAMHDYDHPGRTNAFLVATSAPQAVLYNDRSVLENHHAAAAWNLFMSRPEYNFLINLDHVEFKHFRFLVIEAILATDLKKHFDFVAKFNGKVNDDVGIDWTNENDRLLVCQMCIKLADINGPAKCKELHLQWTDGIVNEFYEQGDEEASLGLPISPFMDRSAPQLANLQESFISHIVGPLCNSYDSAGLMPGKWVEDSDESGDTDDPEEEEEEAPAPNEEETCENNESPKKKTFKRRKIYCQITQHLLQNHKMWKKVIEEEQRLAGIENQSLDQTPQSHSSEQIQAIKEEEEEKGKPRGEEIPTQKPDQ

With `CCOc1ccc(-c2cc(-c3ccc4c(c3)OCO4)[nH]c(=O)c2C#N)cc1` the inhibition [1] was 22.3%, the inhibition of growth at 50 µM (HT-29 [2]) was 3.84% and the inhibition [3] was 10.5%.
Compound `COc1ccccc1-c1cc(-c2ccc(Br)cc2)[nH]c(=N)c1C#N` has an IC50 (HT-29 [4]) of 50 µM, an inhibition of growth at 50 µM (HT-29 [2]) of 75% and an inhibition [3] of 16.3%.
`N#Cc1c(-c2cccs2)cc(-c2ccc(Br)cc2)[nH]c1=O` was tested, and the inhibition [1] was 4%, the inhibition of growth at 50 µM (HT-29 [2]) was -20% and the inhibition [3] was 3%.
`N#Cc1c(-c2cccs2)cc(-c2ccc3c(c2)OCO3)[nH]c1=O` gave an inhibition [1] of 49.6%, an inhibition of growth at 50 µM (HT-29 [2]) of 6.14% and an inhibition [3] of 32.3%.
Compound `COc1ccccc1-c1cc(-c2ccc3c(c2)OCO3)[nH]c(=N)c1C#N` has an inhibition [1] of 35%, an IC50 (HT-29 [4]) of 4.17 µM and an inhibition of growth at 50 µM (HT-29 [2]) of 95%. It also gave an inhibition [3] of 45%.
`COc1ccccc1-c1cc(-c2ccc(Br)cc2)[nH]c(=O)c1C#N` was tested, and the inhibition [1] was 15.1%, the inhibition of growth at 50 µM (HT-29 [2]) was 13.6% and the inhibition [3] was 6.12%.
`CCOc1ccc(-c2cc(-c3ccc4c(c3)OCO4)[nH]c(=N)c2C#N)cc1` gave an inhibition [1] of -8.99%, an IC50 (HT-29 [4]) of 12 µM and an inhibition of growth at 50 µM (HT-29 [2]) of 87.7%. For the same compound, the inhibition [3] was 45.9%.
`N#Cc1c(-c2ccsc2)cc(-c2ccc(Br)cc2)[nH]c1=O` showed an inhibition [1] of -5%, an inhibition of growth at 50 µM (HT-29 [2]) of -25% and an inhibition [3] of 2%.
With `N#Cc1c(-c2ccsc2)cc(-c2ccc(Br)cc2)[nH]c1=N` the inhibition [1] was 42%, the inhibition of growth at 50 µM (HT-29 [2]) was -5% and the inhibition [3] was 1.5%.
In the case of `CCOc1ccc(-c2cc(-c3ccc(Br)cc3)[nH]c(=N)c2C#N)cc1`, the inhibition [1] is reported as 50%, the IC50 (HT-29 [4]) is reported as 14.2 µM and the inhibition of growth at 50 µM (HT-29 [2]) is reported as 75%. For the same compound, the inhibition [3] was 30%.
In the case of `N#Cc1c(-c2cccs2)cc(-c2ccc3c(c2)OCO3)[nH]c1=N`, the inhibition [1] is reported as 10%, the inhibition of growth at 50 µM (HT-29 [2]) is reported as -20% and the inhibition [3] is reported as 5%.
With `Cc1[nH]c(=O)c(C#N)cc1-c1ccncc1` [MILRINONE] the inhibition [1] was 35%, the IC50 (HT-29 [4]) was > 50 µM and the inhibition of growth at 50 µM (HT-29 [2]) was 0%. It also gave an inhibition [3] of 77%.
With `N#Cc1c(-c2cccs2)cc(-c2ccc(Br)cc2)[nH]c1=N` the IC50 (HT-29 [4]) was 35 µM, the inhibition of growth at 50 µM (HT-29 [2]) was 98.7% and the inhibition [3] was 3.57%.
Work on `CCOc1ccccc1-c1cc(-c2ccc3c(c2)OCO3)[nH]c(=N)c1C#N` yielded an inhibition [1] of 26.2%, an IC50 (HT-29 [4]) of 3 µM and an inhibition of growth at 50 µM (HT-29 [2]) of 91.2%. For the same compound, the inhibition [3] was 19%.
With `N#Cc1c(-c2ccsc2)cc(-c2ccc3c(c2)OCO3)[nH]c1=N` the inhibition [1] was 3%, the inhibition of growth at 50 µM (HT-29 [2]) was 45% and the inhibition [3] was 18%.
Work on `CCOc1ccc(-c2cc(-c3ccc(Br)cc3)[nH]c(=O)c2C#N)cc1` yielded an inhibition [1] of 10.8%, an inhibition of growth at 50 µM (HT-29 [2]) of 10.7% and an inhibition [3] of 4.76%.
For `COc1ccccc1-c1cc(-c2ccc3c(c2)OCO3)[nH]c(=O)c1C#N`, the inhibition [1] was 30%, the inhibition of growth at 50 µM (HT-29 [2]) was 0% and the inhibition [3] was 30%.
`CCOc1ccccc1-c1cc(-c2ccc3c(c2)OCO3)[nH]c(=O)c1C#N` showed an inhibition [1] of 14.4%, an inhibition of growth at 50 µM (HT-29 [2]) of 8.28% and an inhibition [3] of 7.65%.
For `CCOc1ccccc1-c1cc(-c2ccc(Br)cc2)[nH]c(=N)c1C#N`, the inhibition [1] was 126%, the IC50 (HT-29 [4]) was 13 µM and the inhibition of growth at 50 µM (HT-29 [2]) was 99.8%. It also gave an inhibition [3] of 37.9%.
`N#Cc1c(-c2ccsc2)cc(-c2ccc3c(c2)OCO3)[nH]c1=O` gave an inhibition [1] of 20%, an inhibition of growth at 50 µM (HT-29 [2]) of -25% and an inhibition [3] of 8%.
`CCOc1ccccc1-c1cc(-c2ccc(Br)cc2)nc(N)c1C#N` gave an IC50 [5] of 27 µM.
For `CCOc1ccccc1-c1cc(-c2ccc(Br)cc2)[nH]c(=O)c1C#N`, the inhibition [1] was 35.2%, the inhibition of growth at 50 µM (HT-29 [2]) was 2.81% and the inhibition [3] was 13.1%.
